Compound activity deposited in PubChem by several laboratories.
The list is not random: actives were taken first. Their share in the collection is about 12%.
ABCB1 inh: inhibitors of human ABCB1 transporter, ABCG2 counter-screen; P08183; 190,000 compounds, 0.067% hits; CCRF-Adr cells, JC-1 efflux, flow cytometry; AID 1326; inhibition, % at 6.6 µM; in the data active = inhibition above about 40%;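 note: higher value means more JC-1 retained so stronger ABCB1 efflux block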
WT yeast gro inh: growth inhibition of WT yeast, mitochondrial fusion screen | mitochondrial fusion phenotypic screen, WT strain | inhibition, % at 10 µM | 190,000 compounds, 2.1% hits | AID 1362; in the data active = inhibition above about 58%; tested in S. cerevisiae
L major viab: Leishmania major promastigote growth inhibition; Leishmania major promastigotes, resazurin fluorescence viability; 200,000 compounds, 9% hits; inhibition, % at 10 µM; in the data active = inhibition above about 50%;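 note: promastigotes grown with compound for 44 hours at 28 °C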
RAM inhibit: inhibitors of the yeast RAM network. S. cerevisiae dse1pr::URA3 reporter, 5-FOA growth OD615, 2 d; analog-sensitive cbk1-as2 kinase mutant strain. inhibition, % at 50 µM. 190,000 compounds, 1.8% hits;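 active = inhibition above a set limit, 3 SD over mean compound inhibition, cut at about 8.4% in these data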;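 note: inhibition rescues growth on 5-FOA so higher OD means more RAM inhibition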
ABCG2 block: inhibitors of human ABCG2 transporter, ABCB1 counter-screen; Q9UNQ0; IgMXP3 cells, JC-1 efflux, flow cytometry; inhibition, % at 6.6 µM; 190,000 compounds, 0.1% hits; AID 1325;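 active = inhibition above 80%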
Target sequence (Q9UNQ0 whole entry, looked up): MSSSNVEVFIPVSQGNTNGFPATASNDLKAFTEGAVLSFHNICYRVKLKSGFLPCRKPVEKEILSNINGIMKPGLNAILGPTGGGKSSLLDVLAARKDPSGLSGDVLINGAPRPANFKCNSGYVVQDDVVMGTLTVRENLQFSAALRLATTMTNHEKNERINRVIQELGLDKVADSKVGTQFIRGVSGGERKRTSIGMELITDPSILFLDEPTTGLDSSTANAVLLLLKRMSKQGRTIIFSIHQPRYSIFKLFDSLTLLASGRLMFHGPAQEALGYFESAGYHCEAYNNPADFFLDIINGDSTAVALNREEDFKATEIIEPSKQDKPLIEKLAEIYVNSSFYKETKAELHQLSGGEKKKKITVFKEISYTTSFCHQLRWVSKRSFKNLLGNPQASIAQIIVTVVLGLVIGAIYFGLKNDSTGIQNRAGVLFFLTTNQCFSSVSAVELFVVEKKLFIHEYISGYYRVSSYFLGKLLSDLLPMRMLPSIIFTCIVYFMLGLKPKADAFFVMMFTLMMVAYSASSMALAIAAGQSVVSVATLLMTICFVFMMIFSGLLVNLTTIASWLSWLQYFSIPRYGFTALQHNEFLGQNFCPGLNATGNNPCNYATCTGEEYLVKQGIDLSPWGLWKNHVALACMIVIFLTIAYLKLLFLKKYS
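Assay system – ABCG2 IgMXP3 and barcoded ABCB1 CCRF-Adr cell mix · Input – 3 million cells/mL in well · Reagent – JC-1 fluorescent substrate · Compound – single test compound dose, 6.6 µM final · Timing – 10 min exposure at 25 °C with rotation, no wash · Detection – flow cytometry of retained JC-1 fluorescence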
Hits are given with their value.

What do the screens show for `Fc1cccc2sc(Nc3nc4cc5c(cc4s3)OCO5)nc12`?
ABCB1 inh: inactive; WT yeast gro inh: inactive; L major viab: 60; RAM inhibit: inactive; ABCG2 block: inactive

What do the screens show for `N#CCCN(C(=O)COC(=O)c1ccc2c(=O)n3c(nc2c1)CCC3)c1ccc(F)cc1`?
ABCB1 inh: inactive; WT yeast gro inh: inactive; L major viab: inactive; RAM inhibit: inactive; ABCG2 block: inactive

Results for COc1ccccc1NC(=S)NNC(=O)c1cc(C)nn1C ?
ABCB1 inh: inactive; WT yeast gro inh: inactive; L major viab: inactive; RAM inhibit: inactive; ABCG2 block: inactive

Results for COC(=O)c1ccc(COC(=O)CCS(=O)(=O)c2ccc(C)cc2)cc1 ?
ABCB1 inh: inactive; WT yeast gro inh: inactive; L major viab: inactive; RAM inhibit: inactive; ABCG2 block: inactive

Results for S=C(NCc1ccco1)N1CCC(c2nc3ccccc3o2)CC1 ?
ABCB1 inh: inactive; WT yeast gro inh: inactive; L major viab: inactive; RAM inhibit: inactive; ABCG2 block: inactive

Results for CCOC(=O)c1sc(C)c2c1NC(C)(c1ccccc1)NC2=O (stereo not drawn) ?
ABCB1 inh: inactive; WT yeast gro inh: inactive; L major viab: inactive; RAM inhibit: inactive; ABCG2 block: inactive

Results for Cc1cc2ccccn2c1C(=O)c1cc([N+](=O)[O-])cc([N+](=O)[O-])c1 ?
ABCB1 inh: inactive; WT yeast gro inh: inactive; L major viab: 100; RAM inhibit: inactive; ABCG2 block: inactive

Results for CCOC(=O)n1c(=O)n(Cc2ccc(Cl)c(Cl)c2)c2ccccc21 ?
ABCB1 inh: inactive; WT yeast gro inh: inactive; L major viab: inactive; RAM inhibit: inactive; ABCG2 block: inactive

Results for O=C(CSc1ncc(-c2ccc(F)cc2)n1Cc1ccco1)Nc1ccc2c(c1)OCO2 ?
ABCB1 inh: inactive; WT yeast gro inh: inactive; L major viab: 59.8; RAM inhibit: inactive; ABCG2 block: inactive

How did CCCn1c(=O)c2ccccc2n2c(SCc3cc(=O)n4ccsc4n3)nnc12 do in these assays?
L major viab: inactive

Results for Cc1noc(C)c1S(=O)(=O)N1CCC(C(=O)NCCC2=CCCCC2)CC1 ?
ABCB1 inh: inactive; WT yeast gro inh: inactive; L major viab: 99.8; RAM inhibit: inactive; ABCG2 block: inactive

What do the screens show for `CCC(CO)NCc1ccc(-c2ccccc2)cc1` (stereo not drawn)?
ABCB1 inh: inactive; WT yeast gro inh: inactive; L major viab: 89; RAM inhibit: inactive; ABCG2 block: inactive

How did CC(OC(=O)C1=Cc2ccccc2OC1)C(=O)NC1CCCC1 (stereo not drawn) do in these assays?
ABCB1 inh: inactive; WT yeast gro inh: inactive; L major viab: inactive; RAM inhibit: inactive; ABCG2 block: inactive

What do the screens show for `CC1=C(C(=O)OCCOC(C)C)C(c2cc3c(cc2Br)OCO3)CC(=O)N1` (stereo not drawn)?
ABCB1 inh: inactive; WT yeast gro inh: inactive; L major viab: 98.3; RAM inhibit: inactive; ABCG2 block: inactive

How did Cc1ccc(NC(=S)N2CCN(Cc3ccccc3)CC2)cc1 do in these assays?
ABCB1 inh: inactive; WT yeast gro inh: inactive; L major viab: inactive; RAM inhibit: inactive; ABCG2 block: inactive

Results for Cc1c(-c2ccccc2)oc2c(C(=O)OCC(=O)Nc3ccc(C(N)=O)cc3)cccc2c1=O ?
ABCB1 inh: inactive; WT yeast gro inh: inactive; L major viab: 53; RAM inhibit: inactive; ABCG2 block: inactive

Results for Cc1ccc2c(c1)Oc1ccc(NC(=O)CCl)cc1C(=O)N2 ?
ABCB1 inh: inactive; WT yeast gro inh: inactive; L major viab: 98.5; RAM inhibit: inactive; ABCG2 block: inactive

How did O=C(CSc1nnnn1-c1ccccc1)N1N=CCC1c1ccccc1 (stereo not drawn) do in these assays?
ABCB1 inh: inactive; WT yeast gro inh: inactive; L major viab: inactive; RAM inhibit: inactive; ABCG2 block: inactive

What do the screens show for `c1ccc2c(N3CCOCC3)nc(-c3ccncc3)nc2c1`?
ABCB1 inh: inactive; WT yeast gro inh: inactive; L major viab: 91.8; RAM inhibit: inactive; ABCG2 block: inactive

What do the screens show for `CCc1cccc(C)c1NC(=O)CN(C)Cc1cccc(F)c1`?
ABCB1 inh: inactive; WT yeast gro inh: inactive; L major viab: inactive; RAM inhibit: inactive; ABCG2 block: inactive

Results for CCCC(=O)Nc1cc(C(F)(F)F)ccc1N1CCOCC1 ?
ABCB1 inh: inactive; WT yeast gro inh: inactive; L major viab: inactive; RAM inhibit: inactive; ABCG2 block: inactive

How did CN1CCN(C(=O)c2ccc(-n3cccn3)nc2)CC1 do in these assays?
ABCB1 inh: inactive; WT yeast gro inh: inactive; L major viab: inactive; RAM inhibit: inactive; ABCG2 block: inactive
